Fibroblast inh – blocks proliferation of human lung fibroblasts | LL 47 human lung fibroblast viability, ATP luminescence; hits give low values | viability, % at 10 µM | hit rate 1.1% among 85,000;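 active = viability at or below 50% in the single dose screen; inactive = viability above 50%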;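 note: compound exposure lasted 72 h before the ATP readout; 100% = median luminescence of untreated cell-only wells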
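Test system: LL 47 human lung fibroblasts / Quantity: 1,150 cells in each well / Medium: IMEM growth medium with 15% fetal bovine serum / Incubation: 72 h compound exposure at 37 °C after overnight plating / Detection: CellTiter-Glo luminescence measuring cellular ATP / Read-out: % viability versus median cells-only luminescence / Benchmarks: cell-only wells, no compound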
HUVEC prolif 384 – blocks proliferation of human endothelial cells. AID 648. HUVEC proliferation, CellTiter-Glo luminescence, 72 h; hits give low values. viability, % at 10 µM (by protocol). hit rate 1.1% among 86,000;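 active = viability at or below 30%; inactive = viability above 30%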;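 note: 100% = median luminescence of DMSO-only cell control wells on each plate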
HCT116 PTEN-null – suppresses growth of cells with PTEN deletion; HCT116 PTEN-null viability, CellTiter-Glo, 60 h; hits give low values; viability, % at 10 µM; hit rate 1.2% among 140,000; AID 827;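 active = viability at or below a set limit, 4 SD under the median of all tested compounds, cut at about 3.7% in these data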;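 note: PTEN knockout HCT116 line with beta catenin targeted HCT116 as companion control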
H69AR growth 86K – growth inhibitors of human H69AR lung tumor cells. H69AR lung tumor viability, ATP luminescence, 72 h; hits give low values. viability, % at 10 µM. hit rate 6% among 85,000;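 active = viability at or below 40%; inactive = viability above 40%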;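 note: multidrug resistant small cell line overexpressing MRP-1 efflux transporter; 100% = mean luminescence of untreated control wells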
HCT116 bCat-KO – beta-catenin-lacking colon tumor cell growth suppression | HCT116 beta-catenin knockout viability, CellTiter-Glo, 60 h; hits give low values | viability, % at 10 µM | hit rate 1.5% among 140,000;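 active = viability at or under a set limit, the compound median less 4 SD, cut at about 6% in these data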;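 note: 0% = Hyamine 1622 control at 20 µM and 100% = untreated cell control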
* hit, by the source's call; . = not tested or not shown. Many of the other results were omitted from the sample, so hits are more common in it than they were.

SMILES | Fibroblast inh | HUVEC prolif 384 | HCT116 PTEN-null | H69AR growth 86K | HCT116 bCat-KO
O=C(COC(=O)Cn1cnc2ccccc2c1=O)Nc1ccccc1Sc1ccc(Cl)cc1 | . | . | 80.2 | . | 84.0
CC1CN(S(=O)(=O)c2ccc(C(=O)Nc3ccc(S(=O)(=O)Nc4nccs4)cc3)cc2)CC(C)O1 (configuration not stated) | . | . | 94.5 | . | 90.3
CCOc1cccc(-c2nnc3sc(C4CCCCC4)nn23)c1 | 95.9 | 71.1 | 7.8 | 43.8 | 6.1*
CCOc1ccc(-c2n[nH]c(C)c2-c2ccccc2OC)c(O)c1 | 84.6 | 58.1 | 25.1 | 6.7* | 28.5
Cn1c(NC(=O)c2ccc(Br)o2)cc(=O)n(C)c1=O | . | . | 100.6 | . | 98.2
COc1ccccc1CNC(=O)C1CCN(S(=O)(=O)c2ccc3c(c2)OCCCO3)CC1 | . | . | 100.6 | . | 93.1
COc1cccc(Oc2cn[nH]c2-c2ccc(O)cc2O)c1 | 87.1 | 83.8 | 92.5 | 73.2 | 93.9
CC(=O)Nc1ccccc1/C=C/c1ccc2c(C)ccc(O)c2n1 | . | . | 17.3 | . | 17.9
N#Cc1cc2c(nc1SCC(=O)Nc1nccs1)CCCCC2 | 95.2 | 84.0 | 91.5 | 68.9 | 82.5
O=C(Nc1ccc2cn[nH]c2c1)c1ccccc1F | . | . | 99.2 | . | 81.9
Oc1ccc(Nc2nc3ccccc3nc2Nc2ccc(O)cc2)cc1 | 4.0* | 32.3 | 1.6* | 2.3* | 1.8*
N#CC1=C(N)Oc2c(ccc3cccnc23)C1c1cccnc1 (configuration not stated) | . | . | 4.0 | . | 4.5*
Cc1cc(C(F)F)n2nc(C(=O)Nc3sc4c(c3C#N)CCC4)nc2n1 | . | . | 89.2 | . | 90.8
O=C(CN(c1ccccn1)S(=O)(=O)c1ccccc1)N/N=C/c1cccc([N+](=O)[O-])c1 | . | . | 99.4 | . | 103.3
O=C(OCc1csc(Nc2ccccc2)n1)c1ccc(Cl)cc1 | . | . | 85.2 | . | 92.5
O=S(CC1CC1(Cl)Cl)CC1CC1(Cl)Cl (configuration not stated) | . | . | 94.9 | . | 95.8
CCC(=O)NC(C)C(c1cccs1)N1CCOCC1 (configuration not stated) | 97.2 | 99.0 | . | 104.9 | .
COc1ccc(C2N(C(=O)CN3CCOCC3)CCN2S(=O)(=O)c2ccccc2)cc1 (configuration not stated) | . | 87.2 | 92.9 | 22.0* | 81.1
CCN(c1ccccc1)S(=O)(=O)c1ccc(Oc2ccc(-n3ccnc3)cc2)nc1 | 48.7* | 74.7 | 52.2 | 63.6 | 55.2
C=CCSc1nc2ccccc2n1C(=O)/C=C/c1cc(OC)c(OC)c(OC)c1 | . | . | 2.4* | . | 3.1*
CCN(CC)c1ccc(/C=N/NC(=O)c2cccc(S(=O)(=O)Nc3ccccc3OC)c2)c(O)c1 | . | . | 10.5 | . | 5.3*
O=C(Oc1oc(-c2ccco2)nc1C=Nc1ccccc1)c1ccco1 | 85.8 | 87.1 | 94.6 | 38.8* | 101.2
CCCCOc1ccccc1C1CC(=O)NC2=C1C(=O)CCC2 (configuration not stated) | 47.5* | 52.7 | 15.4 | 27.8* | 13.0
CC(C)(C)c1ccc(S(=O)(=O)N2CCC(c3nc4ccc(Cl)cc4[nH]3)CC2)cc1 | 85.3 | 66.9 | 46.6 | 34.6* | 67.2
COc1cccc(N2CCN(c3ncnc4c3cnn4-c3ccc(C)cc3C)CC2)c1 | 33.2* | 2.2* | 3.1* | 55.5 | 1.7*
SMILES | Fibroblast inh | HUVEC prolif 384 | HCT116 PTEN-null | H69AR growth 86K | HCT116 bCat-KO
CCCCNC(=O)C1CCCN1C(=O)Nc1ccccc1 (configuration not stated) | 96.2 | 95.1 | 101.9 | 83.5 | 104.5
C=CCn1c(O)c(C2=c3ccccc3=NC2=O)s/c1=N/c1nccs1 | 41.7* | 65.8 | 26.9 | 23.2* | 27.7
Cc1ccc2cc(CCNC(=O)c3ccc(C)c([N+](=O)[O-])c3)c(=O)[nH]c2c1 | . | . | 89.6 | . | 96.5
COc1ccc(OCC(=O)Nc2cccc(C(=O)Nc3ccccc3C(=O)O)c2)cc1 | . | . | 94.5 | . | 92.1
O=C(COC(=O)c1ccc2[nH]c3c(c2c1)CCCC3)Nc1ccccc1 | . | . | 82.1 | . | 79.2
COC(=O)c1cccc(NC(=O)CN2CCN(c3ccc(OC)cc3)CC2)c1 | 98.5 | 99.4 | 97.8 | 90.5 | 100.8
CC(=C\C(=O)O)/C(=C/c1ccc(C)o1)C(=O)O | . | . | 91.4 | . | 93.5
Cc1ccc(C)c(N2CCN(C(=O)COc3cc(=O)n(C)c4ccccc34)CC2)c1 | 106.6 | 94.6 | 65.9 | 65.3 | 82.1
CCn1c(SCC(=O)N/N=C/c2ccc(OC)c(OC)c2)nc2ccccc21 | . | . | 99.4 | . | 96.5
CCC(C)n1ncn(-c2ccc(N3CCN(c4ccc(O)cc4)CC3)cc2)c1=O (configuration not stated) | . | . | 70.2 | . | 77.4
COC(=O)Nc1ccc(=O)n(Cc2c(Cl)cccc2Cl)c1 | . | . | 93.3 | . | 93.0
Cc1cc(=O)[nH]c(N=N/C(=N/Nc2ccccc2C)c2ccccc2)n1 | 24.4* | 11.8* | 3.6* | 25.9* | 6.6
CCc1c(C(=O)Nc2ccc(OC)cc2)[nH]c(C)c1C(C)=O | 92.1 | 85.5 | 65.0 | 26.4* | 60.5
Clc1ccc(OCc2nnc(SCCN3CCCCC3)n2Cc2ccco2)cc1 | 84.8 | 75.1 | 16.4 | 14.9* | 9.6
Clc1ccccc1CN(Cc1ccccc1)c1ncnc2nc[nH]c12 | 91.2 | 87.3 | 100.5 | 35.6* | 94.7
Cc1nc(NC2=NCN(CCCN3CCOCC3)CN2)nc2c(C)cccc12 | 28.5* | 45.3 | 26.1 | 2.3* | 18.8
O=C1COc2ccc(C(=O)CSc3nnc(Cc4cccs4)n3-c3ccc(Cl)cc3)cc2N1 | 98.5 | 83.3 | 77.3 | 27.1* | 80.4
CCCN1C/C(=C/c2cccc([N+](=O)[O-])c2)C(=O)/C(=C/c2cccc([N+](=O)[O-])c2)C1 | . | . | 2.0* | . | 2.6*
CCOc1ccc(C2=Nn3c(nnc3-c3ccco3)SC2)cc1 | 92.9 | 97.6 | 97.6 | 76.2 | 98.4
O=C(NCc1cccs1)c1nc2c(nnn2Cc2ccccc2Cl)c(=O)[nH]1 | 34.8* | 24.1* | 98.0 | 44.6 | 86.6
Cc1[nH]c2ccccc2c1CCNC(=O)c1ccc2c(c1[N+](=O)[O-])C(=O)c1ccccc1C2=O | . | . | 11.4 | . | 2.3*
O=C(/C=C/c1ccccc1)c1ccc(NC2=NCCCS2)cc1 | . | . | 10.0 | . | 9.1
CCOC(=O)Cn1c(=O)c2c(nc(N3CCCCC3)n2Cc2ccccc2)n(C)c1=O | 95.6 | 102.0 | 78.6 | 24.3* | 79.3
O=C(CSc1nnc(SCc2ccc(Cl)cc2)s1)c1ccc2c(c1)OCO2 | . | . | 89.2 | . | 79.2
COc1cccc(NS(=O)(=O)c2c(C)cc(C)cc2C)c1 | 96.2 | 90.4 | 80.7 | 92.9 | 88.1
SMILES | Fibroblast inh | HUVEC prolif 384 | HCT116 PTEN-null | H69AR growth 86K | HCT116 bCat-KO
Cc1ccc(NC(=O)NC2=N/C(=C(/C#N)C(=O)N3CCCC3)c3ccccc32)cc1 | 109.5 | 105.0 | . | 36.8* | .
COc1cc(CNC2CCCCCC2)cc(OC)c1O | 96.7 | 93.9 | 103.8 | 97.7 | 92.6
Cc1cc(C)cc(NC(=O)CN2CCCN(S(=O)(=O)c3ccc(Br)s3)CC2)c1 | 87.0 | 66.1 | 58.1 | 53.4 | 53.0
CCOc1ccc2nc(NC(=O)CN3CCC(n4nnc5cc(F)ccc54)CC3)sc2c1 | 88.6 | 9.2* | 12.2 | 41.4 | 10.0
Clc1ccc(CNc2nc(CN3CCOCC3)nc3scc(-c4ccccc4)c23)cc1 | . | . | 72.1 | . | 69.4
Cc1ccc(NC(=O)CN(C)C(=O)COc2ccc(C(=O)c3ccc(F)cc3)cc2)cc1 | . | . | 79.5 | . | 85.7
COC(=O)c1ccc(COc2ccccc2/C=C(\C#N)C(=O)Nc2ccc(C)cc2C)cc1 | . | . | 74.1 | . | 78.8
COc1ccc(OC)c(Nc2nc(-c3sc(C)nc3C)cs2)c1 | 94.5 | 58.3 | 76.3 | 25.6* | 94.3
